Sampled rows, rich in hits. Any-hit rate of the full collection: about 5.2%.
Ecoli WT expand – growth inhibitors of wild-type E. coli, primary screen, strain BW25113, expanded library, OD600; OD600 absorbance; growth inhibition, % at 100 µM; 0.15% of 98,000 active; AID 710, 2007;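 active means growth inhibition above about 50% at one test dose, limit read from the data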;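 further: growth measured after 20 h incubation at 37 °C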
M1 agonist – M1 muscarinic receptor agonists, primary screen, CHO-M1 cells, Fluo-4 calcium, agonist mode; Muscarinic acetylcholine receptor M1; Fluo-4 calcium fluorescence; active compounds read high; B-score at 10 µM; 3% of 64,000 active;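 active means fluorescence rise, raw or as B-score row- and column-corrected plate score, outside the 99.7% band of its plate's samples, either direction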
WNV NS2B-NS3 inh – inhibitors of WNV NS2B-NS3 protease, primary screen, biochemical, fluorogenic substrate; Genome polyprotein (West Nile virus), P06935; fluorogenic substrate Ex360/Em465; active compounds read low; z-score (concentration not given with the values); 0.18% of 65,000 active; AID 577, 2007; in the data active means z-score below about -3
tolC growth inh – growth inhibitors of E. coli tolC mutant, primary screen, strain BW25113 ΔtolC::kan, 384-well | OD615 | growth inhibition, % at 10 µM (by protocol) | 2.2% of 65,000 active | AID 573, 2007;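 active means growth inhibition at or above a cutoff equal to the mean over every tested compound plus 3 SD, cut at about 60% in these data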;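 further: growth measured after 20 h incubation at 37 °C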
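Test system: tolC-deleted E. coli BW25113 | Medium: LB with kanamycin 50 µg/mL | Compound dosing: Single concentration, 10 µM final per compound | Schedule: 37 °C, 20 h exposure | Measured by: OD at 615 nm | Evaluation: Percent growth inhibition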
AP ELISA ortho – alternative complement pathway inhibitors, primary screen, biochemical, ELISA, human serum, orthogonally pooled compounds; LPS-coated ELISA, C3 deposition; tested in compound mixtures; inhibition, % at 5 µM; 0.08% of 62,000 active; AID 1235, 2008;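 active means inhibition above 30% in each of the two pooled mixtures holding the compound, so the lower value exceeds 30%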;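 further: 0% = serum in Mg-EGTA without compound and 100% = EDTA serum blank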
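Assay system: human serum alternative complement pathway, C3 deposition on LPS-coated wells; Dosing: 5 µM per compound in ten-compound mixtures; Detection: Anti-C3 ELISA, OD 450 nm; Buffer or medium: Mg2+-EGTA GVB++ buffer containing human serum at 1:15 dilution; Timing: 1 h at 37 °C; Replication: two different pools per compound.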
M1 antag – antagonists of rat M1 muscarinic receptor | Muscarinic acetylcholine receptor M1 (Rattus norvegicus), P08482 | CHO-M1 cells, Fluo-4 calcium, ACh EC80 antagonist mode; active compounds read low | B-score at 10 µM | 3.4% of 64,000 active | AID 628, 2007;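 active means calcium fluorescence response, raw or row-and-column corrected B-score, differing from the plate sample mean either way at a set confidence level, mostly lower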
Target sequence (P08482 whole entry, looked up): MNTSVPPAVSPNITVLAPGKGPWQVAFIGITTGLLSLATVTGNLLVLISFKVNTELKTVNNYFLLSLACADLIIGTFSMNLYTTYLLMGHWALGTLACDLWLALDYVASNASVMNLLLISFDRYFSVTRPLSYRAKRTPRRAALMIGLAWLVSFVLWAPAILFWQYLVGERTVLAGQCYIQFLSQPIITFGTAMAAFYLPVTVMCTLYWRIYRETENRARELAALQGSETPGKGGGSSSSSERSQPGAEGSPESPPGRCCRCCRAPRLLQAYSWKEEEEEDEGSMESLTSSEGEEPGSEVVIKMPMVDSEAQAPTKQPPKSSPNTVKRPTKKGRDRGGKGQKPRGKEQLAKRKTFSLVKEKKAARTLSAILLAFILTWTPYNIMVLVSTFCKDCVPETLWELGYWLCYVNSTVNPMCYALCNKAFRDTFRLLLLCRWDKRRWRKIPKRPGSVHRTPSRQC
Numbers without * were called inactive; . = no result given.

SMILES	Ecoli WT expand	M1 agonist	WNV NS2B-NS3 inh	tolC growth inh	AP ELISA ortho	M1 antag
COc1ccccc1CNc1ncnc2c1cnn2-c1ccccc1	.	-0.38	-0.04	61*	14	0.66
COc1ccccc1C1c2c(oc3ccc(Cl)cc3c2=O)C(=O)N1c1cc(C)on1 (stereo not given)	.	-0.055	0.37	-24	10	0.19
Cc1ccc(S(=O)(=O)Nc2cccc3ncccc23)s1	-5	0.52	4.1	100*	-3	-0.16
COc1ccc(NC(=O)c2cc(-c3cc(C)cc(C)c3O)n[nH]2)cc1Cl	-1	-0.67	0.19	96*	-1	0.38
Cn1c(=O)c2c(SCC(=O)N3CCN(c4ccccc4)CC3)nc(C3CC3)nc2n(C)c1=O	.	4.8*	-0.61	-3	4	-2.3*
CC(C)n1c(SCCCc2ccccc2)nc2c1c(=O)[nH]c(=O)n2C	0	-0.24	-0.14	10	33*	-0.44
COC(=O)CCCCCc1ccc(C(C)=O)s1	12	-0.9	-0.8	3	7	-0.29
[O-][N+]1=c2ccc(Nc3ccccc3)cc2=NC12CCCCC2	23	0.65	-2.6	90*	21	-0.26
O=C(O)CCCNc1cc(N2CCC3(CC2)OCCO3)c2noc3c2c1C(=O)c1ccccc1-3	-34	6.2*	-1.2	-1	5	0.42
Clc1ccccc1OCc1nnc(-c2ccccc2Br)o1	-2	-0.26	0.13	72*	0	-0.63
CCn1c2ccccc2c2nnc(SCC(=O)NC(C(=O)OC)C(C)C)nc21 (stereo not given)	.	0.36	-1.2	-10	15	0.66
Cc1cccc(N(C)C(=O)c2cc3cc4ccc(C)cc4nc3o2)c1	-10	1.1	-0.23	96*	2	0.7
CC1CCC(C(C)C)C(OC(=O)COC(=O)c2ccc(=O)[nH]c2)C1 (stereo not given)	2	0.27	0.46	63*	-4	0.12
COc1ccc(-c2cc(C(=O)N3CC4(C)CC3CC(C)(C)C4)no2)cc1OC (stereo not given)	-6	0.099	0.99	71*	2	-0.18
CCCCSc1nc(C)cc(C)c1S(=O)(=O)c1ccccc1C	2	.	.	.	.	.
COc1ccc(C2C=C(c3ccc(C)cc3)Nc3ncnn32)cc1 (stereo not given)	0	33*	1.5	6	.	-0.44
COc1ccc(-c2nc3c(=O)n(C)c(=O)[nH]c3n2CCc2ccccc2)cc1	-8	0.31	-3.5*	-4	5	0.052
Cc1ccccc1CN1CCN(CC(=O)NCc2ccccc2)C1=O	6	0.055	0.21	-9	7	0.059
COc1cc2c(cc1OC)CN(C(C)C(=O)Nc1ccc(NC(C)=O)cc1)CC2 (stereo not given)	3	.	.	.	.	.
Oc1ccc(Br)cc1-c1nc2cnccn2c1NC1CCCCC1	-5	.	.	.	.	.
CCOC(=O)c1c(C)oc2ccc(NS(=O)(=O)c3ccc4c5c(cccc35)C(=O)N4)cc12	0	0.00064	0.11	68*	1	0.52
Cc1cc(C)c(O)c(-c2cc(C(=O)NCc3ccccc3)[nH]n2)c1	-2	.	.	.	.	.
C=CCN1C(=O)C(CC(=O)Nc2ccccc2)SC1=Nc1ccc(S(N)(=O)=O)cc1 (stereo not given)	-8	.	.	.	.	.
OCCN1CCN(c2nc(-c3ccccc3)c3cc(Cl)ccc3n2)CC1	17	0.023	-1.6	100*	8	-0.8
O=C(c1ccc2nc(-c3ccco3)c(-c3ccco3)nc2c1)N1CCN(c2ccccc2)CC1	-13	5.7*	-0.4	43	23	-1.2
SMILES	Ecoli WT expand	M1 agonist	WNV NS2B-NS3 inh	tolC growth inh	AP ELISA ortho	M1 antag
O=C(c1ccco1)N1CCN(CC(O)COc2ccc3oc4ccccc4c3c2)CC1 (stereo not given)	8	2.1	-0.78	25	5	-2.2
Cc1ccc(OCCCn2c(=O)sc3ccccc32)cc1	-4	.	.	.	.	.
CC1CN(S(=O)(=O)c2cccc(-c3cn4ccccc4n3)c2)CC(C)O1 (stereo not given)	6	-0.55	0.63	1	-13	-0.5
CCN1C(=O)CC(c2ccco2)Sc2ccccc21 (stereo not given)	9	0.64	-0.18	5	17	-0.46
CC1CCCN(S(=O)(=O)c2ccc(NC(=O)CCN3C(=O)c4ccccc4C3=O)cc2)C1 (stereo not given)	-7	.	.	.	.	.
COc1cc(-c2c(C#N)c(N)nc3c2c(C)nn3-c2ccc(C)c(C)c2)cc(OC)c1OC	-19	.	-0.48	41	-12	.
CC(C)(C)c1ccc(CSc2nnc(-c3ccccn3)n2Cc2ccco2)cc1	-23	.	.	.	.	.
C=CCn1c(=O)/c(=C\c2ccsc2)s/c1=C(/C#N)C(=O)NCCN1CCOCC1	-1	3.1	-0.63	-8	-10	-0.27
O=C1c2oc3ccc(F)cc3c(=O)c2C(c2cccc(O)c2)N1CCCN1CCOCC1 (stereo not given)	.	0.058	0.13	-15	15	-0.28
Cc1noc(C)c1CSc1nnc2c(C)cc3ccccc3n12	.	1.7*	-0.64	-3	2	-0.46
CC(C)Sc1nc(NCc2ccco2)c2c3c(sc2n1)COC(C)(C)C3	3	-0.0031	-1.5	65*	10	0.79
COc1ccccc1NC(=O)N1CCN(c2cc(-c3ccccc3)nc3ncnn23)CC1	-8	6.3*	-0.37	7	16	-0.33
O=C(CC1CC2CCC1C2)OCC(=O)c1c[nH]c2ccccc12 (stereo not given)	0	.	.	.	.	.
O=C(Nc1ccccn1)c1cccnc1	4	-0.13	1.6	-15	2	-0.84
CN(CC1CCCO1)S(=O)(=O)c1ccc(C(=O)Nc2nc3cc4c(cc3s2)OCO4)cc1 (stereo not given)	.	-0.46	0.96	10	7	-1.3
Cc1nc2cc(N3CCCCC3)c(NC(=O)c3cccnc3)cc2c(=O)n1Cc1ccccc1	-13	-0.13	1.4	-11	10	2.8*
COc1cccc(-c2cc(C(=O)N3C(C)CCCC3C)no2)c1 (stereo not given)	-1	-0.054	-0.56	68*	-11	-0.81
CC1(C)Cc2c(sc3c2C(=O)N(c2ccccc2)C2=NCCN23)CS1	5	.	.	.	.	.
COc1ccc(N2CCN(C(=O)c3ccc(N4C(=O)NC5CC4(C)Oc4ccccc45)cc3)CC2)cc1 (stereo not given)	10	0.9	0.04	22	14	0.18
CC(C)Oc1ccc(Cc2c(O)nc(NCCCN(C)C)[nH]c2=O)cc1	-1	-1.1	-0.76	2	.	0.031
Cc1ccc(Cn2ncc3c(N4CCCC4)ncnc32)cc1	0	1.1	-0.0019	5	-16	-0.43
COc1ccc(C2C=C(c3ccc(Br)s3)Nc3ncnn32)cc1OC (stereo not given)	-10	120*	-1.1	2	16	-0.0059
O=C(c1cc2nc(-c3ccco3)cc(C(F)(F)F)n2n1)N1CCN(c2ccccc2)CC1	-7	2.3	1.4	71*	-6	-0.51
